Reference: ChEMBL document CHEMBL2176869, “Discovery of TAK-875: A Potent, Selective, and Orally Bioavailable GPR40 Agonist” (ACS Med Chem Lett, 2010)
One block for each compound: values may come before it. The source made the active and inactive calls. The calls are words filed in the database; no cut-off is given here.

Columns and labels:
[1] = biological target: Free fatty acid receptor 1 (Rattus norvegicus, UniProt Q8K3T4); test: Displacement of 3-[4-({2',6'-dimethyl-6-[(4-[3H])phenylmethoxy]biphenyl-3-yl}methoxy)phenyl]propanoic acid from rat GPR40 expressed in CHO membranes after 90 mins by liquid scintillation counting in presence of 0.2 % BSA; assay type: cell membranes, Membrane
Chain of Free fatty acid receptor 1 (Rattus norvegicus, UniProt Q8K3T4) (Q8K3T4 whole entry): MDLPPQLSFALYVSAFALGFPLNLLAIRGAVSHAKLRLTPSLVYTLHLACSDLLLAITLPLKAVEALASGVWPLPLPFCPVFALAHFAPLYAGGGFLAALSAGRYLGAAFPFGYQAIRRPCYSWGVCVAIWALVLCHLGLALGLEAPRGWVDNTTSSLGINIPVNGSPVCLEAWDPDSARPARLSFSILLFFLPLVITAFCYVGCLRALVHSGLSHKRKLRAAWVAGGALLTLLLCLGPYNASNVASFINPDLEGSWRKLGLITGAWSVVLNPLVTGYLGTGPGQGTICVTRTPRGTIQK

[2] = biological target: T1, Free fatty acid receptor 1 (Homo sapiens, UniProt O14842); test: Displacement of 3-[4-({2',6'-dimethyl-6-[(4-[3H])phenylmethoxy]biphenyl-3-yl}methoxy)phenyl]propanoic acid from human GPR40 expressed in CHO membranes after 90 mins by liquid scintillation counting in presence of 0.2 % BSA; assay type: cell membranes
T1 sequence (O14842 whole entry): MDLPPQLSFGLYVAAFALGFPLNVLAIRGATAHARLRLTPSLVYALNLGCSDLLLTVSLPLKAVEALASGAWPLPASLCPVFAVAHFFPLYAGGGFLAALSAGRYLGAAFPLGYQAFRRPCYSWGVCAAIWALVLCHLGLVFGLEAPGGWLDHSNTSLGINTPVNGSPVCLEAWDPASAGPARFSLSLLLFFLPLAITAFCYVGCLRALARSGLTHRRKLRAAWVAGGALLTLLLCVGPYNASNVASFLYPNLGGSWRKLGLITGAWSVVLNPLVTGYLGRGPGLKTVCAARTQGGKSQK

[3] = biological target: T1, Free fatty acid receptor 1; test: Agonist activity at human GPR40 expressed in CHO cells assessed as calcium influx by FLIPR assay in presence of 0.1 % BSA; assay type: functional, cell-based
[4] = Cmax in fasted dog at 1 mg/kg, po; assay type: ADME, organism-based, Canis lupus familiaris; set-up: dose 1 mg/kg, route oral; conditions: in vivo
Method in brief: (§1)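 Dogs given 0.5 mg/kg iv or 1 mg/kg po, with plasma PK parameters derived. Cmax and AUC are reported as anhydrous-compound equivalents. Means of n = 4 dogs.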

Rattus norvegicus [5] = test: Antidiabetic activity in po dosed Wistar fatty rat assessed as reduction in blood glucose excursion at administered 1 hr prior glucose challenge as single dose by OGTT; assay type: functional; conditions: read-out: MED
Method in brief: (§2)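 Female Wistar fatty rats got a single oral dose of 0.3–3 mg/kg 1 h before a 1 g/kg oral glucose challenge (OGTT). Plasma glucose and insulin were followed over time. Read-outs were incremental AUC0–120 min for glucose and AUCpre–30 min for insulin. Means ± SD, n = 6; compared with vehicle control by one-tailed Williams' test.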

Rattus norvegicus [6] = test: Antidiabetic activity in po dosed Wistar fatty rat assessed as augmentation of insulin secretion at administered 1 hr prior glucose challenge as single dose by OGTT; assay type: functional; conditions: read-out: MED; method in brief: as §2
Rattus norvegicus [7] = test: Antidiabetic activity in Wistar fatty rat assessed as reduction in blood glucose excursion at 0.3 to 3 mg/kg, po administered 1 hr prior glucose challenge as single dose by OGTT; assay type: functional, organism-based; method in brief: as §2
[8] = Oral bioavailability in fasted dog at 1 mg/kg; assay type: ADME, organism-based, Canis lupus familiaris; conditions: in vivo; method in brief: as §1
[9] = AUC (0 to 24 hrs) in fasted dog at 1 mg/kg, po; assay type: ADME, organism-based, Canis lupus familiaris; set-up: time < 24 hr, dose 1 mg/kg, route oral; conditions: plasma; method in brief: as §1
[10] = Terminal half life in fasted dog at 1 mg/kg, po; assay type: ADME, organism-based, Canis lupus familiaris; set-up: dose 1 mg/kg, route oral; conditions: in vivo, read-out: t1/2lambda (converted); method in brief: as §1
[11] = Tmax in fasted dog at 1 mg/kg, po; assay type: ADME, organism-based, Canis lupus familiaris; set-up: dose 1 mg/kg, route oral; conditions: in vivo; method in brief: as §1
[12] = Terminal half life in fasted dog at 0.5 mg/kg, iv; assay type: ADME, organism-based, Canis lupus familiaris; set-up: dose 0.5 mg/kg, route intravenous; conditions: in vivo, read-out: t1/2lambda (converted); method in brief: as §1
[13] = Clearance in fasted dog at 0.5 mg/kg, iv; assay type: ADME, organism-based, Canis lupus familiaris; set-up: dose 0.5 mg/kg, route intravenous; conditions: in vivo; method in brief: as §1
[14] = Volume of distribution at steady state in fasted dog at 0.5 mg/kg, iv; assay type: ADME, organism-based, Canis lupus familiaris; set-up: dose 0.5 mg/kg, route intravenous; conditions: in vivo, read-out: Vdss; method in brief: as §1
[15] = AUC (0 to 24 hrs) in fasted Crl:CD(SD) rat at 3 mg/kg, po; assay type: ADME, organism-based; set-up: time < 24 hr, dose 3 mg/kg, route oral; conditions: plasma
Method in brief: (§3)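 Rats dosed at 1 mg/kg iv or 3 mg/kg po, with plasma sampling for PK parameters. Cmax and AUC are expressed as anhydrous-compound equivalents. Values are means of n = 3 rats.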

[16] = Oral bioavailability in fasted Crl:CD(SD) rat at 3 mg/kg; assay type: ADME, organism-based; conditions: in vivo; method in brief: as §3
[17] = Cmax in fasted Crl:CD(SD) rat at 3 mg/kg, po; assay type: ADME, organism-based; set-up: dose 3 mg/kg, route oral; conditions: in vivo; method in brief: as §3
[18] = Tmax in fasted Crl:CD(SD) rat at 3 mg/kg, po; assay type: ADME, organism-based; set-up: dose 3 mg/kg, route oral; conditions: in vivo; method in brief: as §3
[19] = Terminal half life in fasted Crl:CD(SD) rat at 1 mg/kg, iv; assay type: ADME, organism-based; set-up: dose 1 mg/kg, route intravenous; conditions: in vivo, read-out: t1/2lambda (converted); method in brief: as §3
[20] = Terminal half life in fasted Crl:CD(SD) rat at 3 mg/kg, po; assay type: ADME, organism-based; set-up: dose 3 mg/kg, route oral; conditions: in vivo, read-out: t1/2lambda (converted); method in brief: as §3
[21] = Volume of distribution at steady state in fasted Crl:CD(SD) rat at 1 mg/kg, iv; assay type: ADME, organism-based; set-up: dose 1 mg/kg, route intravenous; conditions: in vivo, read-out: Vdss; method in brief: as §3
[22] = biological target: T2, Free fatty acid receptor 4 (Homo sapiens, UniProt Q5NUL3); test: Agonist activity at human GPR120 expressed in CHO cells assessed as calcium influx after 30 mins by FLIPR assay; assay type: functional, cell-based
T2 sequence (Q5NUL3 whole entry): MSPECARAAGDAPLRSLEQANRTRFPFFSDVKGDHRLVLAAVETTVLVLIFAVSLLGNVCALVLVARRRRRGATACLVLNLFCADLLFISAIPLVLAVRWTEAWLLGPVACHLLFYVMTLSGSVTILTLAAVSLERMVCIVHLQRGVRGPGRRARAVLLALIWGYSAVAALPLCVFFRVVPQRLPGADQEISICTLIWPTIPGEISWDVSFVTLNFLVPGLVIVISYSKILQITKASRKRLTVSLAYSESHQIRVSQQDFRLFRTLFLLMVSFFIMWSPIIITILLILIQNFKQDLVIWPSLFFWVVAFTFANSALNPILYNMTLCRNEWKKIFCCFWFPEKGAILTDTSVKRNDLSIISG

[23] = Clearance in fasted Crl:CD(SD) rat at 1 mg/kg, iv; assay type: ADME, organism-based; set-up: dose 1 mg/kg, route intravenous; conditions: in vivo; method in brief: as §3
[24] = biological target: T3, Free fatty acid receptor 2 (Homo sapiens, UniProt O15552); test: Agonist activity at human GPR43 expressed in 293 cells assessed as cAMP accumulation after 30 mins by Alphascreen method; assay type: functional, cell-based, HEK293
T3 sequence (O15552 whole entry): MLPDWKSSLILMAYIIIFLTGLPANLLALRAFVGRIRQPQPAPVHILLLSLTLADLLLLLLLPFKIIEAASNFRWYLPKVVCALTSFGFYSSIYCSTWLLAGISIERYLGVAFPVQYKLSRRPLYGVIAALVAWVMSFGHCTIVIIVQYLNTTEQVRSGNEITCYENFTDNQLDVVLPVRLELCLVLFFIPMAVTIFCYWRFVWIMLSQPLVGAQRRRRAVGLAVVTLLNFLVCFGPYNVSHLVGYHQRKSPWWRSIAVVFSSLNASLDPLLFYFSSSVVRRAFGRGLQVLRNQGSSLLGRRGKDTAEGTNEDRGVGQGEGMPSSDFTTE

[25] = biological target: T4, Free fatty acid receptor 3 (Homo sapiens, UniProt O14843); test: Agonist activity at human GPR41 expressed in 293 cells assessed as cAMP accumulation after 30 mins by Alphascreen method; assay type: functional, cell-based, HEK293
T4 sequence (O14843 whole entry): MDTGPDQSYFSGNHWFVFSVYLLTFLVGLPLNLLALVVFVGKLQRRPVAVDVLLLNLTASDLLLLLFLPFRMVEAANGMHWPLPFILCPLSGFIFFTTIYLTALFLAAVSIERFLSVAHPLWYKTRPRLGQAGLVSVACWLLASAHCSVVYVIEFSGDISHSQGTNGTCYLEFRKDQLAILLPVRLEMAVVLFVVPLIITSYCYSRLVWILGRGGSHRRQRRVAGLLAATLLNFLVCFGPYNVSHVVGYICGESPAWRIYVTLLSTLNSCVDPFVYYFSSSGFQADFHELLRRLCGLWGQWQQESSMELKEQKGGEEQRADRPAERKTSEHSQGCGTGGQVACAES

Rattus norvegicus [26] = test: Antidiabetic activity in Wistar fatty rat assessed as augmentation of insulin secretion at 0.3 to 3 mg/kg, po administered 1 hr prior glucose challenge as single dose by OGTT

- Ki [1]: 54 nM
SMILES: Cc1cccc(C)c1-c1cccc(COc2ccc(CCC(=O)O)c(F)c2)c1

- Ki [1]: > 10000 nM
- Ki [2]: > 10000 nM
- EC50 [3]: 1700 nM
SMILES: Cc1cccc(C)c1-c1cccc(COc2ccc3c(CC(=O)O)coc3c2)c1

- Ki [1]: 1100 nM
- Ki [2]: 170 nM
- EC50 [3]: 22 nM
SMILES: Cc1cccc(C)c1-c1cccc(COc2ccc3c(c2)OCC3CC(=O)O)c1 (centres undefined)

The next lines start with the compound.

SMILES: Cc1cccc(C)c1-c1cccc(COc2ccc3c(c2)CCCCC3CC(=O)O)c1 (centres undefined)
- Ki [1]: > 10000 nM
- Ki [2]: 2400 nM
- EC50 [3]: 540 nM

SMILES: Cc1cccc(C)c1-c1cccc(COc2ccc3c(c2)CCC3CC(=O)O)c1 (centres undefined)
- Ki [1]: 520 nM
- Ki [2]: 210 nM
- EC50 [3]: 28 nM

SMILES: Cc1cccc(C)c1-c1cccc(COc2ccc3c(c2)OCCC(C(=O)O)C3)c1 (centres undefined)
- Ki [1]: > 10000 nM
- Ki [2]: 270 nM
- EC50 [3]: 49 nM

SMILES: Cc1cccc(C)c1-c1cccc(COc2ccc3c(c2)CCCC3CC(=O)O)c1 (centres undefined)
- Ki [1]: 3700 nM
- Ki [2]: 59 nM
- EC50 [3]: 23 nM

SMILES: Cc1cc(OCCCS(C)(=O)=O)cc(C)c1-c1cccc(COc2ccc3c(c2)OC[C@H]3CC(=O)O)c1.O
- Cmax [4]: 3290 ng/mL
- minimal effective dose (Rattus norvegicus [5]): 1 mg/kg
- minimal effective dose (Rattus norvegicus [6]): 1 mg/kg
- Activity (Rattus norvegicus [7]): Active
- bioavailability [8]: 92.4%
- AUC(0-t) at 24 h [9]: 29400 ng·h/mL
- half-life [10]: 7.5 h
- Tmax [11]: 2 h
- half-life [12]: 5.9 h
- clearance [13]: 0.496 mL/min/kg
- Vd [14]: 0.225 L/kg
- AUC(0-t) at 24 h [15]: 65000 ng·h/mL
- bioavailability [16]: 76%
- Cmax [17]: 5770 ng/mL
- Tmax [18]: 1 h
- half-life [19]: 4.7 h
- half-life [20]: 4.1 h
- Vd [21]: 0.208 L/kg
- EC50 [22]: > 10000 nM
- clearance [23]: 0.569 mL/min/kg
- EC50 [24]: > 10000 nM
- EC50 [25]: > 10000 nM
- Ki [1]: 140 nM
- Activity (Rattus norvegicus [26]): Active

SMILES: Cc1cc(OCCCS(C)(=O)=O)cc(C)c1-c1cccc(COc2ccc3c(c2)OC[C@@H]3CC(=O)O)c1
- Ki [1]: 1600 nM
